The source made the active and inactive calls. No cut-off for these calls is given here.
Legend:
[1] = tested on: Vero; test: Induction of depolymerization of actin microfilaments in african green monkey Vero cells at 25 uM after 30 mins by immunofluorescence method; type: functional, cell-based; details: Chlorocebus sabaeus
[2] = tested on: Vero; test: Inhibition of GBF1 in african green monkey Vero cells assessed as rapid COPI redistribution from golgi at 10 uM after 5 mins by immunofluorescence method; type: cell-based; details: Chlorocebus sabaeus
[3] = tested on: Vero; test: Inhibition of GBF1 in african green monkey Vero cells assessed as rapid AP-1 dispersal from golgi membranes at 10 uM after 5 mins by immunofluorescence method; type: cell-based; details: Chlorocebus sabaeus
[4] = tested on: Vero; test: Inhibition of GBF1 in african green monkey Vero cells assessed as rapid GGA3 dispersal from trans golgi network at 10 uM after 5 mins by immunofluorescence method; type: cell-based; details: Chlorocebus sabaeus
[5] = tested on: Vero; test: Inhibition of GBF1 in african green monkey Vero cells assessed as induction of betaCOP dispersal from golgi membranes at 10 uM after 5 mins by immunofluorescence method; type: cell-based; details: Chlorocebus sabaeus
[6] = tested on: Vero; test: Inhibition of GBF1 in african green monkey Vero cells assessed as colocalization with ERGIC-53 marker in ER-golgi intermediate compartment by immunofluorescence method; type: cell-based; details: Chlorocebus sabaeus
[7] = tested on: Vero; test: Effect on BIG1 distribution from golgi in african green monkey Vero cells by immunofluorescence method; type: functional, cell-based; details: Chlorocebus sabaeus
[8] = tested on: Vero; test: Effect on BIG2 distribution from golgi in african green monkey Vero cells by immunofluorescence method; type: functional, cell-based; details: Chlorocebus sabaeus
[9] = tested on: Vero; test: Inhibition of GBF1 in african green monkey Vero cells overexpressing BIG1 assessed as punctate and diffuse distribution of medial-Golgi marker giantin from golgi at 10 uM after 1 hr by immunofluorescence method; type: cell-based; details: Chlorocebus sabaeus
[10] = tested on: Vero; test: Inhibition of GBF1 in african green monkey Vero cells overexpressing BIG1 assessed as distribution of trans-Golgi marker TGN46 from TGN at 10 uM after 1 hr by immunofluorescence method; type: cell-based; details: Chlorocebus sabaeus
[11] = tested on: MDCK; test: Effect on golgi morphology in MDCK cells at 10 uM after 1 hr by immunofluorescence method; type: functional, cell-based; details: Canis lupus familiaris
Procedure, shortened: (§1)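 MDCK cells (EMEM, 10% FCS) and Vero cells, untreated or given compound 10 μM for 1 h; fixed and immunostained for βCOP and Golgi markers; distribution compared by immunofluorescence.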

[12] = tested on: MDCK; test: Induction of betaCOP distribution from golgi membranes in MDCK cells at 10 uM after 1 hr by immunofluorescence method; type: functional, cell-based; details: Canis lupus familiaris; procedure, shortened: as §1
[13] = tested on: Vero; test: Inhibition of GBF1 M832L mutant in african green monkey Vero cells assessed as effect on betaCOP localization from golgi at 100 uM by immunofluorescence method; type: cell-based; details: Chlorocebus sabaeus
[14] = tested on: Vero; test: Inhibition of GBF1 M832L mutant in african green monkey Vero cells assessed as effect on TGN46 localization from golgi at 100 uM by immunofluorescence method; type: cell-based; details: Chlorocebus sabaeus
[15] = tested on: Vero; test: Inhibition of GBF1 M832L mutant in african green monkey Vero cells assessed as effect on GM130 localization from golgi at 100 uM by immunofluorescence method; type: cell-based; details: Chlorocebus sabaeus
[16] = tested on: Vero; test: Inhibition of GBF1 R843A mutant in african green monkey Vero cells mutant assessed as effect on change in golgi morphology at 10 uM after 1 hr by immunofluorescence method; type: cell-based; details: Chlorocebus sabaeus
Procedure, shortened: (§2)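 Vero cells transiently transfected (Lipofectamine 2000) with HA-tagged GBF1 wild type or R843A, K844A, Q845A or N846A mutant; after 36 h exposed 60 min to compound 10 μM, fixed, stained anti-HA and anti-giantin; Golgi morphology scored in expressing cells.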

[17] = tested on: Vero; test: Inhibition of GBF1 Q845A mutant in african green monkey Vero cells mutant assessed as effect on change in golgi morphology at 10 uM after 1 hr by immunofluorescence method; type: cell-based; details: Chlorocebus sabaeus; procedure, shortened: as §2
[18] = tested on: Vero; test: Inhibition of GBF1 N846A mutant in african green monkey Vero cells mutant assessed as effect on change in golgi morphology at 10 uM after 1 hr by immunofluorescence method; type: cell-based; details: Chlorocebus sabaeus; procedure, shortened: as §2
[19] = tested on: Vero; test: Inhibition of GBF1 K844A mutant in african green monkey Vero cells mutant assessed as effect on change in golgi morphology at 10 uM after 1 hr by immunofluorescence method; type: cell-based; details: Chlorocebus sabaeus; procedure, shortened: as §2
[20] = tested on: Vero; test: Inhibition of GBF1 in african green monkey Vero cells assessed as Arf1 activation at 10 uM after 1 hr; type: cell-based; details: Chlorocebus sabaeus
[21] = tested on: Vero; test: Inhibition of Arf1 in african green monkey Vero cells assessed as decrease in Arf1-GTP levels at 10 ug/ml after 1 hr; type: cell-based; details: Chlorocebus sabaeus
Procedure, shortened: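 Vero cells transduced with adenoviral Arf1-V5, alone or with GBF1-ML-HA; next day reseeded, then 45 min at 37°C with medium, BFA 10 µg/ml or compound 10 μM. Lysates pulled down with GGA3 VHS-GAT-GST on glutathione agarose, 30 min 4°C; Arf1-GTP by anti-V5 Western, band densitometry, duplicate experiments averaged.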

[22] = tested on: Vero; test: Inhibition of GBF1-M832L mutant in african green monkey Vero cells assessed as Arf1 activation at 10 uM after 1 hr; type: cell-based; details: Chlorocebus sabaeus
[23] = tested on: Vero; test: Inhibition of GBF1 in african green monkey Vero cells assessed as tsVSVG-GFP transport to plasma membrane at 10 uM by immunofluorescence method; type: cell-based; details: Chlorocebus sabaeus
Procedure, shortened: (§3)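 Vero cells co-transfected with tsVSVG-GFP (ts045) and optionally GBF1-HA WT or M832L; held 12-16 h at 42°C for ER arrest, then cycloheximide 100 µg/ml plus compound 10 µM or BFA 10 µg/ml, shifted to 32°C for various times (up to 4 h); fixed, anti-HA stained, transport imaged.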

[24] = tested on: Vero; test: Inhibition of GBF1-M832L mutant in african green monkey Vero cells assessed as tsVSVG-GFP transport to plasma membrane at 10 uM by immunofluorescence method; type: cell-based; details: Chlorocebus sabaeus; procedure, shortened: as §3
[25] = tested on: Vero; test: Inhibition of GBF1 in african green monkey Vero cells assessed as colocalization of tsVSVG-GFP with […] at 10 uM by immunofluorescence method; type: cell-based; details: Chlorocebus sabaeus
[26] = tested on: Vero; test: Inhibition of GBF1-M832L mutant in african green monkey Vero cells assessed as colocalization of tsVSVG-GFP with […] at 10 uM by immunofluorescence method; type: cell-based; details: Chlorocebus sabaeus
[27] = tested on: Vero; test: Inhibition of GBF1 mediated NPY-GFP secretion in african green monkey Vero cells at 10 uM by immunofluorescence method; type: cell-based; details: Chlorocebus sabaeus
[28] = tested on: Vero; test: Inhibition of GBF1-M832L mutant mediated NPY-GFP secretion in african green monkey Vero cells at 10 uM by immunofluorescence method; type: cell-based; details: Chlorocebus sabaeus
[29] = tested on: Vero; test: Inhibition of GBF1 in african green monkey Vero cells assessed as inhibition of StxB-SS retrogade transport from endosomes to TGN at 10 uM by immunofluorescence method; type: cell-based; details: Chlorocebus sabaeus
[30] = tested on: Vero; test: Inhibition of Arf1 in african green monkey Vero cells assessed as inhibition of StxB-SS retrogade transport from endosomes to TGN at 10 ug/ml by immunofluorescence method; type: cell-based; details: Chlorocebus sabaeus
[31] = tested on: Vero; test: Inhibition of GBF1 M832L in african green monkey Vero cells assessed as inhibition of StxB-SS retrogade transport from endosomes to TGN at 10 uM by immunofluorescence method; type: cell-based; details: Chlorocebus sabaeus
[32] = tested on: Vero; test: cells; type: functional, cell-based; details: Chlorocebus sabaeus, 0.5 h
[33] = tested on: Vero; test: Inhibition of GBF1 in african green monkey Vero cells assessed as punctate and diffuse distribution of medial-Golgi marker giantin […] at 10 uM after 1 hr by immunofluorescence method; type: cell-based; details: Chlorocebus sabaeus
[34] = tested on: Vero; test: Induction of GBF1 in african green monkey Vero cells assessed as punctate and diffuse distribution of cis-Golgi marker GM130 from TGN at 10 uM after 1 hr by immunofluorescence method; type: cell-based; details: Chlorocebus sabaeus
[35] = tested on: Vero; test: Inhibition of Arf1 in african green monkey Vero cells assessed as punctate and diffuse distribution of medial-Golgi marker giantin at 10 ug/ml after 1 hr by immunofluorescence method; type: cell-based; details: Chlorocebus sabaeus
[36] = tested on: Vero; test: Inhibition of GBF1 in african green monkey Vero cells assessed as giantin positive punctate structures in contact with Sec31-positive ER exit site at 10 uM after 1 hr by immunofluorescence method; type: cell-based; details: Chlorocebus sabaeus
Procedure, shortened: (§4)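 Vero cells given BFA 10 μg/ml or compound 10 μM for 60 min, fixed, co-stained for giantin and ER exit site marker Sec31; giantin puncta relative to ERES scored by immunofluorescence.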

[37] = tested on: Vero; test: Inhibition of Arf1 in african green monkey Vero cells assessed as giantin positive punctate structures in contact with Sec31-positive ER exit site at 10 ug/ml after 1 hr by immunofluorescence method; type: cell-based; details: Chlorocebus sabaeus; procedure, shortened: as §4
[38] = tested on: Vero; test: Effect on disruption of microtubules in african green monkey Vero cells at 10 uM after 30 mins by immunofluorescence method; type: functional, cell-based; details: Chlorocebus sabaeus
Procedure, shortened: (§5)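 Vero cells (DMEM, 10% FCS, 1% nonessential amino acids, 37°C, 5% CO2) exposed 30 min at 37°C to compound, DMSO, nocodazole or cytochalasin B; fixed and immunostained for microtubules or actin; scored by immunofluorescence microscopy.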

[39] = tested on: Vero; test: Effect on depolymerization of actin microfilaments in african green monkey Vero cells at 10 uM after 30 mins by immunofluorescence method; type: functional, cell-based; details: Chlorocebus sabaeus; procedure, shortened: as §5
[40] = tested on: Vero; test: Effect on transit of transferrin through endocytic and recycling pathway in african green monkey Vero cells at 10 uM after 1 hr by immunofluorescence method; type: functional, cell-based; details: Chlorocebus sabaeus

## C=C1[C@@H](C)[C@H]2[C@H](Cc3ccccc3)NC(=O)[C@]23OC(=O)/C=C/[C@H](O)CCC[C@@H](C)C/C=C/[C@H]3[C@@H]1O
[1]
  Activity: Active

## Fc1cc(F)c2c(c1)[C@H]1C=CC[C@H]1C(c1cccnc1)N2 (stereo not given in full) [GOLGICIDE A]
[2]
  inhibition: Active
[3]
  inhibition: inactive
[4]
  inhibition: inactive
[5]
  inhibition: Active
[6]
  inhibition: Active
[7]
  Activity: inactive
[8]
  Activity: inactive
[9]
  inhibition: inactive
[10]
  inhibition: inactive
[11]
  Activity: inactive
[12]
  Activity: inactive
[13]
  inhibition: inactive
[14]
  inhibition: inactive
[15]
  inhibition: inactive
[16]
  inhibition: inactive
[17]
  inhibition: inactive
[18]
  inhibition: inactive
[19]
  inhibition: inactive
[20]
  inhibition: 34%
[21]
  inhibition: 75%
[22]
  inhibition: inactive
[23]
  inhibition: Active
[24]
  inhibition: inactive
[25]
  inhibition: Active
[26]
  inhibition: inactive
[27]
  inhibition: Active
[28]
  inhibition: inactive
[29]
  inhibition: Active
[30]
  inhibition: Active
[31]
  inhibition: Active
[32]
  IC50: 3.3 µM
[33]
  inhibition: Active
[34]
  Activity: Active
[35]
  inhibition: Active
[36]
  inhibition: Active
[37]
  inhibition: Active
[38]
  Activity: inactive
[39]
  Activity: inactive
[40]
  Activity: inactive

Source: ChEMBL document CHEMBL1255381, “Golgicide A reveals essential roles for GBF1 in Golgi assembly and function” (Nat Chem Biol, 2009)
